CXCR6 inh – blocks human CXCR6 beta-arrestin recruitment | 360,000 tested, 0.36% active | CHO-K1 PathHunter CXCR6 beta-arrestin, luminescence | O00574 | inhibition, % at 20 µM; in the data active means inhibition above about 34%, passing the limit was not always enough;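 further: antagonist mode with CXCL16 agonist at 10 nM final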
Target sequence (O00574 whole entry, looked up): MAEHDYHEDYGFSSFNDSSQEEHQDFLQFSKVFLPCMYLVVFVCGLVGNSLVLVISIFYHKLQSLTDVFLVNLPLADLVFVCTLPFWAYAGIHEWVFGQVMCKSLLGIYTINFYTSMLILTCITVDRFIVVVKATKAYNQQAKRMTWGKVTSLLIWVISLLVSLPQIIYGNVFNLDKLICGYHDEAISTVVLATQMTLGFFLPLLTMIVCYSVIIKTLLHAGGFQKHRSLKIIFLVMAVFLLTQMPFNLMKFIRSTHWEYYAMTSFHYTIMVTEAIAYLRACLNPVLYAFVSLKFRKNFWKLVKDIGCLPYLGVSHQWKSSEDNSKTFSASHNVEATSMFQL
APJ agonist – agonists of human APJ apelin receptor. AID 2520. CHO-K1 APJ PathHunter beta-arrestin, luminescence; 0% DMSO wells, 100% apelin. 330,000 tested, 0.11% active. activation, % at 20 µM. P35414;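 active means activation more than six SD over the plate average, tested at 20 µM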
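assay system = CHO-K1 APJ beta-arrestin complementation cell line | input = cell density 1000 per well | dosing = compound 20 µM once, DMSO 1% | timing = compound 90 min 25 °C, reagent 1 h | measured by = luminescence from split beta-galactosidase complementation, Galacton Star/Emerald II substrate | read-out basis = APJ agonist activity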
CCR6 antagonist – CCR6 (human) receptor antagonism; P51684; AID 493098; 340,000 tested, 0.49% active; inhibition, % at 20 µM; CHO-K1 CCR6 PathHunter beta-arrestin, luminescence, CCL20-stimulated;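 active means compounds whose inhibition of the agonist-driven luminescence signal at 20 µM reaches about 50%, limit read from the data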;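 further: cells stimulated with CCL20 at 14 nM final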
APJ antagonist – APJ receptor antagonism. 330,000 tested, 0.32% active. inhibition, % at 20 µM. P35414. CHO-K1 APJ beta-arrestin complementation, luminescence. AID 2521;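 active means inhibition above about 40% at 20 µM, limit read from the data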;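 further: cells challenged with 10 nM apelin-13 agonist together with compound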
EBI2 antag – antagonists of human EBI2 receptor | EBI2 beta-arrestin recruitment, luminescence, 7a,25-OHC stimulated | inhibition, % at 5 µM | 360,000 tested, 0.81% active; in the data active means inhibition above about 38%;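 further: enzyme fragment complementation signal reports receptor beta-arrestin coupling in cells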
Large screens that a line does not name were inactive. Hits are enriched below; roughly 1.5% of the tested compounds scored in any of these assays.

O=[N+]([O-])c1ccc(N/N=C/c2ccc(O)c(O)c2O)c(S(=O)(=O)N2CCOCC2)c1	CCR6 antagonist 51
Cn1c(O)c(C2=c3ccccc3=NC2=O)[nH]c1=S	none (no result: CCR6 antagonist)
CCC(C)NC(=O)CSc1nnc(-c2ccc(OC)c(OC)c2)c(-c2ccc(OC)c(OC)c2)n1 (configuration not stated)	none
COc1ccc(N2C(=O)CC(Sc3ncn[nH]3)C2=O)c(OC)c1 (configuration not stated)	CCR6 antagonist 79
CCOC(=O)Cc1csc(Nc2c(C)n(C)n(-c3ccccc3)c2=O)n1	CCR6 antagonist 69.2
COc1cc(OC)cc(C(=O)Nc2nc(-c3ccccc3)c(-c3ccccc3)o2)c1	CCR6 antagonist 62
O=C(O)c1cc(N=Nc2c(O)[nH]c3ccc([N+](=O)[O-])cc23)ccc1Cl	CXCR6 inh 40
CCOc1cc(/C=N/NC(N)=S)cc(Br)c1OCc1ccccc1C	EBI2 antag 47
O=C(CCc1ccc(S(=O)(=O)N2CCOCC2)cc1)N1CCCC1	none
N#C/C(N=Nc1ccccc1O)=N\Nc1ccccc1O	CCR6 antagonist 71.2
O=C(Nc1ccc(S(=O)(=O)N2CCCCC2)cc1)c1ccncc1	CCR6 antagonist 58
CCCCNc1c(-c2ccc(-c3ccc(OC)cc3)c(OC)c2)nc2ccccn12	EBI2 antag 54
CNc1ccc(C(=O)OCC(=O)Nc2ccnn2C(C)C)cc1[N+](=O)[O-]	none
O=C(C(Br)=Cc1ccccc1)c1ccccc1	CXCR6 inh 48, CCR6 antagonist 69, EBI2 antag 69 (no result: APJ agonist, APJ antagonist)
COc1ccc(Nc2c([N+](=O)[O-])ccc3c2=NC2(CCCCC2)N=3)cc1	EBI2 antag 61
CCN(CC)CCC(=O)N1C/C(=C/c2ccccc2)C(=O)/C(=C\c2ccccc2)C1	CXCR6 inh 62.4, CCR6 antagonist 65.5, EBI2 antag 52.2 (no result: APJ agonist, APJ antagonist)
CCOc1ccc(NC(=O)Nc2ccc3nsnc3c2)cc1	none
O=S(=O)(Nc1cc(Sc2cccc3cccnc23)c(O)c2ccccc12)c1ccc(F)cc1	CCR6 antagonist 65 (no result: CXCR6 inh, APJ agonist, APJ antagonist, EBI2 antag)
O=C(COc1ccc(Br)cc1)N1CCOCC1	none
COc1cc2c(cc1NC(=O)c1ccc(C)c([N+](=O)[O-])c1)oc1ccccc12	none
O=[N+]([O-])c1ccc(N/N=C/c2cccc(O)c2O)c(S(=O)(=O)N2CCOCC2)c1	CXCR6 inh 55, CCR6 antagonist 72, APJ antagonist 58, EBI2 antag 41
COc1cccc(NC(=O)CN(C)C(=O)c2c(C)nn(-c3ccccc3)c2Cl)c1	none
O=C(C[C@H]1C/C=C\CCCCC(=O)OC[C@H]2CCCN2C1=O)N[C@H](CO)Cc1ccccc1	none
CC(Oc1ccccc1)C(=O)N1CCC2(CC1)Oc1ccc(F)cc1C(=O)C21CC(c2cccnc2)=NO1 (configuration not stated)	EBI2 antag 42
Cc1ccccc1NC(=S)NC(=O)c1cc(-c2ccccc2)nc2ccccc12	CCR6 antagonist 55.6
CC(Oc1ccccc1)C(=O)N1CCC2(CC1)Oc1ccc(F)cc1C(=O)C21CC(c2ccccc2)=NO1 (configuration not stated)	EBI2 antag 50
Cc1ccc(C(=O)COC(=O)CCC(=O)Nc2cccc(Cl)c2)cc1[N+](=O)[O-]	CCR6 antagonist 53.2
CC1CCCCC1NC(=O)CSc1nnc(C(F)(F)F)n1C (configuration not stated)	none (no result: APJ agonist, CCR6 antagonist, APJ antagonist)
Cc1ccc(-c2csc(N/N=C/c3ccco3)n2)cc1	none
CCN1CCN(c2cc(C)c3cc(NC(=O)CCC(=O)Nc4ccc(OC)c(OC)c4)ccc3n2)CC1	none
CC1=C(C(=O)OC2CCCC2)C(c2ccc(C)o2)C2=C(CC(c3cccs3)CC2=O)N1 (configuration not stated)	CCR6 antagonist 58
O=C(O)c1ccc(N2C(=O)/C(=C/C=C/c3ccccc3)SC2=S)cc1	none
CCC(C)C(=O)N1c2ccccc2C(=C2SC(C(=O)OC)=C(C(=O)OC)S2)C(=S)C1(C)C (configuration not stated)	EBI2 antag 51.6
O=C(c1[nH]nc2c1CCc1ccccc1-2)N1CCN(Cc2ccc3c(c2)OCO3)CC1	EBI2 antag 83
CN(C)CCCN(C(=O)CCSc1ccccc1)c1nc2cc3c(cc2s1)OCO3	none
N#CCCN1CCCc2cc(N=Nc3ccc(C(F)(F)F)cc3)ccc21	EBI2 antag 56
O=C1Nc2ccccc2/C1=N\N=C\c1ccc(O)c(O)c1	none
O=C(NCCO)C(=O)Nc1cc2c3c(c1)CCN3C(=O)CC2	none
CCn1cc(C=C2C(=O)c3ccccc3C2=O)c2ccccc21	CCR6 antagonist 51 (no result: APJ agonist, APJ antagonist)
CCN(CC)C(=O)C1=C(C)N(CCC2=CCCCC2)C(=O)C(CC(=O)NCCCN(C)C)C1 (configuration not stated)	none (no result: APJ agonist, CCR6 antagonist, APJ antagonist)
Cc1ccc(CNC(=S)NCc2ccncc2)cc1	none
C/C=C\C=C/C(=O)Nc1cccc(C2=NOC3(C2)C[C@@H](C(N)=O)N(C(=O)COc2ccc(Cl)cc2)C3)c1 (some centres not stated)	none
O=C(O)c1cccnc1C(=O)c1ccccc1	none
CNC(=S)N1N=C(c2ccc(Br)cc2)CC1c1ccc(N(C)C)cc1 (configuration not stated)	EBI2 antag 94
CN(C)C(=S)N=Nc1[nH]c2ccccc2c1O	CCR6 antagonist 63 (no result: CXCR6 inh, EBI2 antag)
Cc1[nH]n(-c2nc(-c3ccc(Cl)cc3)cs2)c(=O)c1N=Nc1ccc(O)cc1	EBI2 antag 51.2
O=C(N/N=C/c1ccc(O)c(O)c1)c1cccc(S(=O)(=O)N2CCCCC2)c1	none
COc1cc(/C=C2/C(=O)NN(c3cccc(Cl)c3)C2=O)cc(OC)c1O	CCR6 antagonist 52
O=[N+]([O-])c1ccccc1Nc1ccccc1	none
Cc1cccc(OCC(=O)NCC(=O)N/N=C/c2cc(Br)cc(Br)c2O)c1	CXCR6 inh 45
CCN(c1ccccc1)S(=O)(=O)c1ccc(OC)c(NC(=O)C2=NN(c3ccccc3)C(=O)CC2)c1	none
C/C(=N\Nc1nc2ccccc2nc1C)c1ccccc1O	none
Cc1onc(-c2c(Cl)cccc2Cl)c1C(=O)Nc1nccs1	none
COc1ccccc1OC(=O)c1cc2ccccc2oc1=O	none
COc1ccc(/C=N\NC(=O)c2cc(O)c(O)c(O)c2)cc1COc1ccc(C(=O)OCC(C)C)cc1	CCR6 antagonist 54.7
O=C(NCCN1CCOCC1)c1ccc(Cl)c(Cl)c1	none
COc1ccc(NC(=S)NC(NC(=O)c2cccc(Cl)c2)C(Cl)(Cl)Cl)c([N+](=O)[O-])c1 (configuration not stated)	CCR6 antagonist 58.0
COc1ccc(C(=O)CNc2ccc(C)cc2C)cc1	CXCR6 inh 43, CCR6 antagonist 79
C[C@@H](NC(=O)/C(C#N)=C/c1ccc(O)c(O)c1)c1ccccc1	none
O=C1NCCN1c1ncc([N+](=O)[O-])s1	none
CCOC(=O)C1CCCN(C(=O)/C=C/c2cc(OC)c(OC)c(OC)c2)C1 (configuration not stated)	none

Compound activity from PubChem.
